In ChEMBL document CHEMBL2417469, “Synthesis of novel analogs of 2-pyrazoline obtained from [(7-chloroquinolin-4-yl)amino]chalcones and hydrazine as potential antitumor and antimalarial agents” (Eur J Med Chem, 2013):

Key:
Format in all cases: functional
HOP-92 = experiment: Cytotoxicity against human HOP92 cells after 48 hrs by SRB assay; conditions: HOP-92, 48 h
Summary of the method: (§1)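 NCI 60-cell-line screen. Cells preincubated 24 h at 37 °C, 5% CO2; time-zero plates TCA-fixed. Compounds dissolved in DMSO and tested at five concentrations (100, 10, 1.0, 0.1, 0.01 µM) for 48 h continuous exposure. Adherent cells fixed with cold TCA (10% final), then SRB stained; absorbance at 515 nm. GI50, TGI and LC50 calculated from growth relative to time-zero and untreated controls.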

OVCAR-8 = experiment: Cytotoxicity against human OVCAR8 cells after 48 hrs by SRB assay; conditions: OVCAR-8, 48 h; summary of the method: as §1
SW-620 = experiment: Cytotoxicity against human SW620 cells after 48 hrs by SRB assay; conditions: SW-620, 48 h
Summary of the method: (§2)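 NCI 60-cell screen. Cells grew 24 h (37 °C, 5% CO2) before compound was added. Compounds were in DMSO and diluted in medium with gentamicin, then tested at five levels (100, 10, 1.0, 0.1, 0.01 µM) with 48 h continuous exposure. Adherent cells were fixed with TCA (10% final) and stained with 0.4% SRB, absorbance read at 515 nm. A time-zero plate was included. LC50 is the concentration giving 50% loss of protein relative to time zero.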

HCC 2998 = experiment: Cytotoxicity against human HCC2998 cells after 48 hrs by SRB assay; conditions: HCC 2998, 48 h; summary of the method: as §1
T47D = experiment: Cytotoxicity against human T47D cells after 48 hrs by SRB assay; summary of the method: as §2
UACC-257 = experiment: Cytotoxicity against human UACC257 cells after 48 hrs by SRB assay; conditions: UACC-257, 48 h; summary of the method: as §2
SN12C = experiment: Cytotoxicity against human SN12C cells after 48 hrs by SRB assay; summary of the method: as §1
RXF 393 = experiment: Cytotoxicity against human RXF393 cells after 48 hrs by SRB assay; conditions: RXF 393, 48 h; summary of the method: as §1
SNB-19 = experiment: Cytotoxicity against human SNB19 cells after 48 hrs by SRB assay; conditions: SNB-19, 48 h; summary of the method: as §2
SF-268 = experiment: Cytotoxicity against human SF268 cells after 48 hrs by SRB assay; conditions: SF-268, 48 h; summary of the method: as §1
KM12 = experiment: Cytotoxicity against human KM12 cells after 48 hrs by SRB assay; conditions: KM12, 48 h; summary of the method: as §1
IGROV-1 = experiment: Cytotoxicity against human IGROV1 cells after 48 hrs by SRB assay; conditions: IGROV-1, 48 h; summary of the method: as §1
CAKI-1 = experiment: Cytotoxicity against human Caki1 cells after 48 hrs by SRB assay; conditions: CAKI-1, 48 h; summary of the method: as §1
A549 = experiment: Cytotoxicity against human A549/ATCC cells after 48 hrs by SRB assay; conditions: A549, 48 h; for CC50: read-out: LC50 (the source's name); summary of the method: as §1
HT-29 = experiment: Cytotoxicity against human HT-29 cells after 48 hrs by SRB assay; conditions: HT-29, 48 h; summary of the method: as §1
HOP-62 = experiment: Cytotoxicity against human HOP62 cells after 48 hrs by SRB assay; conditions: HOP-62, 48 h; summary of the method: as §1
[1] = Cytotoxicity against human EKVX cells after 48 hrs by SRB assay; summary of the method: as §1
UACC-62 = experiment: Cytotoxicity against human UACC62 cells after 48 hrs by SRB assay; conditions: UACC-62, 48 h; for CC50: read-out: LC50 (the source's name); summary of the method: as §2
LOX IMVI = experiment: Cytotoxicity against human LOXIMVI cells after 48 hrs by SRB assay; summary of the method: as §1
SK-MEL-28 = experiment: Cytotoxicity against human SK-MEL-28 cells after 48 hrs by SRB assay; conditions: SK-MEL-28, 48 h; for CC50: read-out: LC50 (the source's name); summary of the method: as §1
RPMI-8226 = experiment: Cytotoxicity against human RPMI8226 cells after 48 hrs by SRB assay; conditions: RPMI-8226, 48 h; summary of the method: as §1
COLO 205 = experiment: Cytotoxicity against human COLO205 cells after 48 hrs by SRB assay; conditions: COLO 205, 48 h; summary of the method: as §1
NCI-H226 = experiment: Cytotoxicity against human NCI-H226 cells after 48 hrs by SRB assay; conditions: NCI-H226, 48 h; summary of the method: as §1

COc1ccc(C2CC(c3ccc(Nc4ccnc5cc(Cl)ccc45)cc3)=NN2C=O)cc1 (stereo unspecified)
LC50 (concentration killing 50% of cells) (HOP-92): > 100 µM | GI50 (OVCAR-8): 69.8 µM | LC50 (50% net cell kill) (OVCAR-8): > 100 µM | GI50 (SW-620): 35.8 µM | LC50 (SW-620): > 100 µM | GI50 (HCC 2998): 18.1 µM | LC50 (HCC 2998): > 100 µM | GI50 (T47D): 1.38 µM | LC50 (concentration giving 50% cell kill relative to time zero) (T47D): > 100 µM | GI50 (UACC-257): 4.39 µM | LC50 (UACC-257): > 100 µM | GI50 (SN12C): 12.6 µM | LC50 (50% net cell kill relative to time zero) (SN12C): > 100 µM | GI50 (RXF 393): 11.6 µM | LC50 (concentration killing 50% of cells) (RXF 393): > 100 µM | GI50 (SNB-19): 5.65 µM | LC50 (SNB-19): > 100 µM | GI50 (SF-268): > 100 µM | LC50 (SF-268): > 100 µM | GI50 (KM12): 16.5 µM | LC50 (concentration killing 50% of cells) (KM12): > 100 µM | GI50 (IGROV-1): 43.1 µM | LC50 (concentration killing 50% of cells relative to time zero) (IGROV-1): > 100 µM | GI50 (CAKI-1): > 100 µM | LC50 (CAKI-1): > 100 µM | GI50 (A549): 50.3 µM | CC50 (A549): > 100 µM | GI50 (HT-29): 3.81 µM | LC50 (HT-29): > 100 µM | GI50 (HOP-62): 43.7 µM | LC50 (50% lethal concentration) (HOP-62): > 100 µM | GI50 [1]: > 100 µM | LC50 [1]: > 100 µM | GI50 (UACC-62): 5.99 µM | CC50 (UACC-62): > 100 µM | GI50 (LOX IMVI): 2.32 µM | LC50 (LOX IMVI): > 100 µM | GI50 (SK-MEL-28): 20.9 µM | CC50 (SK-MEL-28): > 100 µM | GI50 (RPMI-8226): 2.71 µM | LC50 (concentration killing 50% of cells) (RPMI-8226): > 100 µM | GI50 (COLO 205): 3.56 µM | LC50 (COLO 205): > 100 µM | GI50 (NCI-H226): > 100 µM | LC50 (50% lethal concentration) (NCI-H226): > 100 µM

COc1cc(C2CC(c3ccc(Nc4ccnc5cc(Cl)ccc45)cc3)=NN2C=O)cc(OC)c1OC (stereo unspecified)
GI50 (HOP-92): 1.83 µM | LC50 (concentration killing 50% of cells) (HOP-92): > 100 µM | GI50 (OVCAR-8): 9.98 µM | LC50 (50% net cell kill) (OVCAR-8): > 100 µM | GI50 (SW-620): 3.49 µM | LC50 (SW-620): > 100 µM | GI50 (HCC 2998): 5.52 µM | LC50 (HCC 2998): > 100 µM | GI50 (T47D): 2.33 µM | LC50 (concentration giving 50% cell kill relative to time zero) (T47D): > 100 µM | GI50 (UACC-257): 2.84 µM | LC50 (UACC-257): 55.4 µM | GI50 (SN12C): 4.37 µM | LC50 (50% net cell kill relative to time zero) (SN12C): > 100 µM | GI50 (RXF 393): 2.22 µM | LC50 (concentration killing 50% of cells) (RXF 393): > 100 µM | GI50 (SNB-19): 18.2 µM | LC50 (SNB-19): > 100 µM | GI50 (SF-268): 28 µM | LC50 (SF-268): > 100 µM | GI50 (KM12): 5.87 µM | LC50 (concentration killing 50% of cells) (KM12): > 100 µM | GI50 (IGROV-1): 22.3 µM | LC50 (concentration killing 50% of cells relative to time zero) (IGROV-1): > 100 µM | GI50 (CAKI-1): 5.47 µM | LC50 (CAKI-1): > 100 µM | GI50 (A549): 6.9 µM | CC50 (A549): > 100 µM | GI50 (HT-29): 2.83 µM | LC50 (HT-29): > 100 µM | GI50 (HOP-62): 4.13 µM | LC50 (50% lethal concentration) (HOP-62): 96.1 µM | GI50 [1]: 11.7 µM | LC50 [1]: > 100 µM | GI50 (UACC-62): 2.2 µM | CC50 (UACC-62): 59.3 µM | GI50 (LOX IMVI): 1.89 µM | LC50 (LOX IMVI): 7.83 µM | GI50 (SK-MEL-28): 2.22 µM | CC50 (SK-MEL-28): 14 µM | GI50 (RPMI-8226): 2.56 µM | LC50 (concentration killing 50% of cells) (RPMI-8226): > 100 µM | GI50 (COLO 205): 3.73 µM | LC50 (COLO 205): > 100 µM | GI50 (NCI-H226): 34.5 µM | LC50 (50% lethal concentration) (NCI-H226): > 100 µM

Cc1ccc(C2CC(c3ccc(Nc4ccnc5cc(Cl)ccc45)cc3)=NN2C=O)cc1 (stereo unspecified)
GI50 (HOP-92): 2.14 µM | LC50 (concentration killing 50% of cells) (HOP-92): > 100 µM | GI50 (OVCAR-8): > 100 µM | LC50 (50% net cell kill) (OVCAR-8): > 100 µM | GI50 (SW-620): > 100 µM | LC50 (SW-620): > 100 µM | GI50 (HCC 2998): 7.44 µM | LC50 (HCC 2998): > 100 µM | GI50 (T47D): 1.51 µM | LC50 (concentration giving 50% cell kill relative to time zero) (T47D): > 100 µM | GI50 (UACC-257): > 100 µM | LC50 (UACC-257): > 100 µM | GI50 (SN12C): 7.23 µM | LC50 (50% net cell kill relative to time zero) (SN12C): > 100 µM | GI50 (RXF 393): 4.89 µM | LC50 (concentration killing 50% of cells) (RXF 393): > 100 µM | GI50 (SNB-19): > 100 µM | LC50 (SNB-19): > 100 µM | GI50 (SF-268): 8.61 µM | LC50 (SF-268): > 100 µM | GI50 (KM12): 6.64 µM | LC50 (concentration killing 50% of cells) (KM12): > 100 µM | GI50 (IGROV-1): 26.6 µM | LC50 (concentration killing 50% of cells relative to time zero) (IGROV-1): > 100 µM | GI50 (CAKI-1): > 100 µM | LC50 (CAKI-1): > 100 µM | GI50 (A549): 9.86 µM | CC50 (A549): > 100 µM | GI50 (HT-29): 6.09 µM | LC50 (HT-29): > 100 µM | GI50 (HOP-62): > 100 µM | LC50 (50% lethal concentration) (HOP-62): > 100 µM | LC50 [1]: > 100 µM | GI50 (UACC-62): 4.13 µM | CC50 (UACC-62): > 100 µM | GI50 (LOX IMVI): 4.11 µM | LC50 (LOX IMVI): > 100 µM | GI50 (SK-MEL-28): > 100 µM | CC50 (SK-MEL-28): > 100 µM | GI50 (RPMI-8226): 2.18 µM | LC50 (concentration killing 50% of cells) (RPMI-8226): > 100 µM | GI50 (COLO 205): 4.59 µM | LC50 (COLO 205): > 100 µM | GI50 (NCI-H226): > 100 µM | LC50 (50% lethal concentration) (NCI-H226): > 100 µM
